The list is a sample of the results.
HKDC1 act = activators of human hexokinase HKDC1; activity change, negative = activation, % at 20 µM; recombinant HKDC1, G6PDH/diaphorase resazurin fluorescence; active compounds read low; Q2TB90; hit rate 0.056% among 340,000;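 active = activation of 40% or more at 20 µM, a change of -40% or lower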
Target sequence (Q2TB90 whole entry, looked up): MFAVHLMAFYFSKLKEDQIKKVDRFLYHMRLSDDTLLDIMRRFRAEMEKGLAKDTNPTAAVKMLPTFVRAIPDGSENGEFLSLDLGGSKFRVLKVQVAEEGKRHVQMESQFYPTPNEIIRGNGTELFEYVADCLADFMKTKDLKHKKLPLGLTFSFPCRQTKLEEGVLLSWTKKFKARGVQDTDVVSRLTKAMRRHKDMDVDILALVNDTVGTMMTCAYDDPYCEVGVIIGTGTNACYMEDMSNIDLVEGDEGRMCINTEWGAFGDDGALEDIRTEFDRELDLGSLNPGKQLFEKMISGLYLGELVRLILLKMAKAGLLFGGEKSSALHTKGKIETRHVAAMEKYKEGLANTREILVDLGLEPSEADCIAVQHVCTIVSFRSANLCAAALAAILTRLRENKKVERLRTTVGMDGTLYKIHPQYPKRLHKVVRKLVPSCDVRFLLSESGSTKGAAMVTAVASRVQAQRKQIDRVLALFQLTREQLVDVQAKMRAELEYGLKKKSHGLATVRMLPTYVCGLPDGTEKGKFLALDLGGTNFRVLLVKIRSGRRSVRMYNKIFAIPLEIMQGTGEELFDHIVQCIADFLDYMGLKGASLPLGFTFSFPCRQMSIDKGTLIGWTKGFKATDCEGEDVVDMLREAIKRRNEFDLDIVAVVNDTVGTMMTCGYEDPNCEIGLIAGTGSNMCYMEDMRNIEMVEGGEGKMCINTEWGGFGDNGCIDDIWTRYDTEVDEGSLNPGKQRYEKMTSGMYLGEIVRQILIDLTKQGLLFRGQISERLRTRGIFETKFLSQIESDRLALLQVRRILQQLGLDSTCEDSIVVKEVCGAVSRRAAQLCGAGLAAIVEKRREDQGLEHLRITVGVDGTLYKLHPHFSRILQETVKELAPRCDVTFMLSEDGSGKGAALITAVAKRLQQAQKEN
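Material: in-house human HKDC1 enzyme, G6PDH and diaphorase coupling enzymes | Quantity: HKDC1 at 5 µg/mL final | Medium: Tris buffer at pH 8.0 containing MgCl2 | Compound dosing: 20 µM single dose | Schedule: 90 min reaction at room temperature, dark | Measured by: Resorufin fluorescence, 525/613 nm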
Active calls of the source: *.

SMILES	HKDC1 act
Cc1ccc(S(=O)(=O)N(C(=O)c2ccncc2)c2ccc(OC(=O)c3ccncc3)c3ccccc23)c(C)c1	38
O=C(Nc1ccc(N2CCCC2)cc1)c1cccc(-c2cc3ccccc3oc2=O)c1	-40*
CC(=O)n1cc(N(C(=O)CCl)c2ccc(C)cc2)c2ccccc21	41
CCOC(=O)C1=C(Cc2ccc(OC)cc2)C(=O)c2ccccc2C1=O	71
CCOC(=O)C1=C(O)c2ccccc2C(=O)/C1=C\c1ccc(C)cc1	67
COC(=O)c1ccc(NCc2c(O)ccc(O)c2Br)cc1Cl	45
O=C(CCCCC(=O)Sc1ccccc1)Sc1ccccc1	39
O=C1C(=O)c2c(C(=O)c3ccccc3)coc2-c2ccccc21	51
Cc1cc(C)c(S(=O)(=O)/N=C2/C=C(SCC(=O)O)C(=O)c3ccccc32)cc1C	51
O=c1c2ccccc2nc2n1CCC2	82
COC1=CC(=O)C(C2CC(=O)c3c(O)cc(O)cc3O2)=CC1=O (stereo not drawn)	60
CC1CCCN(C(=O)COC(=O)c2cc([N+](=O)[O-])ccc2N2CCOCC2)C1 (stereo not drawn)	41
O=C(O)c1cc(O)c2c(c1)C(=O)c1cccc(O)c1C2=O	40
O=C(Cc1ccc(Cl)cc1Cl)Nc1cccc(S(=O)(=O)Nc2ccccc2F)c1	-41*
NC(=O)C1CCN(C2=C(Cl)C(=O)c3ccccc3C2=O)CC1	47
COc1cc(/C=C2/C(=O)NN(c3ccc(Cl)c(Cl)c3)C2=O)cc([N+](=O)[O-])c1O	50
Cc1n[nH]c(=O)c2c(NC(=O)CSc3nnc(C4CC4)n3C)oc(C)c12	40
O=C(CSc1nc(-c2ccc(F)cc2)nc2c1Cc1ccccc1O2)Nc1cccc(C(=O)O)c1	57
O/C=c1\ccc2cccc3nc(C(F)(F)F)nc1c23	40
CC1=NOC(=O)/C1=C\c1ccc(-c2cc(Cl)ccc2Cl)o1	57
O=C1C=C(N2CCCCC2)c2ccccc2C1=O	81
CCCC(NC(=O)Cc1c(C)c2cc3c(C)c(C)oc3c(C)c2oc1=O)C(=O)N[C@@H](Cc1ccccc1)C(=O)O (stereo partly drawn)	52
Cc1cc(O)c(-c2cc(O)c(C)cc2O)cc1O	45
Fc1ccc(F)c(C2=NNC(=Nc3ccccc3F)SC2)c1	-143*
Cc1ccc(NC(=O)CN2C(=O)S/C(=C/c3ccc(-c4cc(C(=O)O)ccc4C)o3)C2=O)cc1C	43
SMILES	HKDC1 act
O=C(O)c1[nH]c2ccccc2c1C(c1cc(Cl)cc([N+](=O)[O-])c1O)c1c(C(=O)O)[nH]c2ccccc12	38
CCN(CC)c1ccc(NC(=O)c2ccccc2Br)cc1S(=O)(=O)Nc1ccccc1OC	-43*
O=C(Sc1nnc(-c2ccccc2)o1)N1c2ccccc2Sc2ccccc21	37
CC(=NNC(=S)N1CC2CCC(CC2)C1)c1ccncn1	-54*
O=C1C=CC(=O)C(C2=C3C(=O)N(CCc4ccccc4)CC(=O)N3CCC2)=C1	63
COC1=CC(=O)C=C(OC)C1=O	66
CCOC(=O)C1=C(Cc2ccc(Cl)cc2)C(=O)c2ccccc2C1=O	60
Cc1cc(C(=O)COC(=O)c2cc(O)c3ccccc3c2O)c(C)n1CC1CCCO1 (stereo not drawn)	47
N#Cc1ccc(CSc2nnc(NC(=O)c3ccc4ncsc4c3)s2)cc1	51
COCC(=O)OC1CCn2c1nc1c2C(=O)C(C)=C(NC(C)=O)C1=O (stereo not drawn)	68
COc1ccc(-c2cc(C(=O)NNC(=S)NC(=O)c3c(-c4ccccc4)noc3C)[nH]n2)cc1	-46*
NC1=CC(=O)C(=O)c2ccccc21	49
CCOC(=O)c1c(NC(=O)CSc2nnnn2-c2ccc(OC)cc2)sc(C)c1C	-48*
CC(=NNC(=S)N1CC2CCC(CC2)C1)c1cccc(C)n1	-47*
COc1ccc2c(c1)/C(=C\c1cccc(/C=C3/C(=O)Nc4ccc(OC)cc43)n1)C(=O)N2	37
Nc1nc(Cl)c(N)c(NCC2(CO)CC(CCc3ccccc3)C2)n1 (stereo not drawn)	42
CCCc1nc2oc3c(OC)ncnc3c2c2c1COC(C)(C)C2	37
Cc1cc([N+](=O)[O-])nn1CC(=O)N/N=C/c1ccc(O)cc1O	-49*
O=C1C=C(Nc2ccc(F)cc2)c2ccccc2C1=O	42
Cc1[nH]n(-c2ccccc2)c(=O)c1/C=N/Nc1nncc(-c2ccccc2)n1	-47*
Nc1nc(N2CCN(c3ccccn3)CC2)nc2ccccc12	-58*
CC(C(=O)O)N1C(=O)/C(=C/C=C/c2ccco2)SC1=S (stereo not drawn)	56
CCOC(=O)C1CCN(C(=O)Nc2ccc3nc(-c4ccco4)c(-c4ccco4)nc3c2)CC1	43
CN(C)c1ncc(C2=C(Cl)C(=O)C(N3CCCC3)=C(Cl)C2=O)s1	35
Cc1ccc(Sc2ccc(/C=C3/C(=O)NN(c4ccccc4)C3=O)o2)cc1	35
SMILES	HKDC1 act
CC(NNC(=S)N1CCN(c2ccccn2)CC1)c1nccc2ccccc12 (stereo not drawn)	-42*
N#C/C(C(N)=O)=c1/ccc2c(c1)N1C3=C(CCCC3)CC3CCCCC31N=2 (stereo not drawn)	52
COC(=O)CCC(=O)OC1(C)C(=O)C2=CN(Cc3ccccc3)C(c3ccc(OC)cc3)=CC2=C(Br)C1=O (stereo not drawn)	43
O=C1/C(=C/Nc2cccc([N+](=O)[O-])c2)CCc2ccccc21	41
COc1ccc(-c2nc3c(C(=O)NCCN(C)C)cccc3c3ccccc23)cc1	39
CC(=O)Nc1ccc2cc3ccc(NC(C)=O)cc3nc2c1	43
CC(C)c1nc2oc3c(NCCO)ncnc3c2c2c1COC(C)(C)C2	46
O=c1c2c3nc4ccccc4nc3n(-c3ccc4c(c3)OCCO4)c2ncn1C1CCCC1	48
COc1ccc(C(=O)/C=C/c2ccsc2)cc1CSCC(=O)O	36
CCCCCCCCCC(=O)NNC(=O)c1c(O)c2ccccc2n(CC)c1=O	-41*
CC(=NNc1nc2ccccc2o1)c1cc2ccccc2cn1	-48*
O=C1C(Cl)=C(N2CCN(c3ccccc3[N+](=O)[O-])CC2)C(=O)c2ccccc21	40
Cc1cc(/C=C\c2ccc3cc(N(C)C)ccc3[n+]2C)c(C)n1-c1ccccc1	37
Oc1c(Br)cc(Br)cc1/C=N/c1nc2c(s1)CCCC2	37
Cc1ccc2c(c1C)-c1c(ccc(C)c1C)C(=O)C2=O	38
O=C(Nc1ccc2nc(-c3ccco3)c(-c3ccco3)nc2c1)N1CCCCCC1	45
Cn1c2ccccc2c2ccc3c(c21)C(=O)C=CC3=O	37
CCOC(=O)c1c(C)[nH]c(C2=NNC(=NC3CC3)SC2)c1C	-77*
N=C1N(/N=C/c2ccccc2)C(=Nc2ccccc2)C(=S)N1c1ccccc1	-49*
Fc1ccc(N2C(=S)SC(=Nc3ccccc3)C2=Nc2ccccc2)cc1	-50*
COc1ccc(-c2cc(N)n(CCC#N)n2)c(OC)c1	40
O=C1NN(c2ccc(F)c(Cl)c2)C(=O)/C1=C\c1cccc(OC(=O)c2cccs2)c1	44
CNCc1ccccc1Sc1cc(O)ccc1O	64
O=C(C1=C(c2ccccc2)C(=O)c2ccccc2C1=O)c1ccccc1	58
CC1C/C(=C\c2cccnc2)C(=O)/C(=C/c2cccnc2)C1 (stereo not drawn)	40
CCC(c1ccccc1)C(CC)c1cc(O)c(O)c(O)c1 (stereo not drawn)	42
O=C1C=C(Nc2ccccc2C(=O)O)c2ccccc2C1=O	46

Screens deposited in PubChem by Sanford-Burnham Center for Chemical Genomics.
